The values that follow come from ChEMBL document CHEMBL3352181, “Novel phenyl and pyridyl substituted derivatives of isoindolines: Synthesis, antitumor activity and DNA binding features” (Eur J Med Chem, 2014).

Series [1] concerns Calf thymus DNA. Description: Binding affinity to calf thymus DNA at 50 uM circular dichroism spectroscopy. It counts as nucleic-acid assay. To be noted: Bos taurus. Summed up:
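CD spectra recorded from 480 to 230 nm, 10 mm path, 20 °C, in BPE buffer. CT-DNA (50 µM) incubated with compound rising from 1 to 60 µM or to 80 µM. Compound without DNA served as the control for intrinsic CD.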

Series [2] has as its system HeLa. Kind of series: Antiproliferative activity against human HeLa cells assessed as inhibition of cell proliferation after 72 hrs by MTT assay. To be noted: for IC50: Homo sapiens, HeLa, 72 h. It counts as functional, cell-based. In outline:
(§1)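 Cells grown as monolayers in DMEM with 10% FBS, 2 mM L-glutamine, penicillin/streptomycin, 37 °C, 5% CO2. Seeded at 5000/well on day 0. Compounds added after 24 h as five serial dilutions (0,01 to 100 µM), DMSO ≤0.1%, then 72 h. MTT read-out converted to percentage growth. IC50 by linear regression; quadruplicates in three experiments.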
Background: Tetrazolium assays rely on reduction of a dye to a coloured formazan, in cell work by metabolically active cells.

Series [3] concerns the target T1, DNA topoisomerase 1 (Homo sapiens) (UniProt P11387).
T1 sequence (whole entry): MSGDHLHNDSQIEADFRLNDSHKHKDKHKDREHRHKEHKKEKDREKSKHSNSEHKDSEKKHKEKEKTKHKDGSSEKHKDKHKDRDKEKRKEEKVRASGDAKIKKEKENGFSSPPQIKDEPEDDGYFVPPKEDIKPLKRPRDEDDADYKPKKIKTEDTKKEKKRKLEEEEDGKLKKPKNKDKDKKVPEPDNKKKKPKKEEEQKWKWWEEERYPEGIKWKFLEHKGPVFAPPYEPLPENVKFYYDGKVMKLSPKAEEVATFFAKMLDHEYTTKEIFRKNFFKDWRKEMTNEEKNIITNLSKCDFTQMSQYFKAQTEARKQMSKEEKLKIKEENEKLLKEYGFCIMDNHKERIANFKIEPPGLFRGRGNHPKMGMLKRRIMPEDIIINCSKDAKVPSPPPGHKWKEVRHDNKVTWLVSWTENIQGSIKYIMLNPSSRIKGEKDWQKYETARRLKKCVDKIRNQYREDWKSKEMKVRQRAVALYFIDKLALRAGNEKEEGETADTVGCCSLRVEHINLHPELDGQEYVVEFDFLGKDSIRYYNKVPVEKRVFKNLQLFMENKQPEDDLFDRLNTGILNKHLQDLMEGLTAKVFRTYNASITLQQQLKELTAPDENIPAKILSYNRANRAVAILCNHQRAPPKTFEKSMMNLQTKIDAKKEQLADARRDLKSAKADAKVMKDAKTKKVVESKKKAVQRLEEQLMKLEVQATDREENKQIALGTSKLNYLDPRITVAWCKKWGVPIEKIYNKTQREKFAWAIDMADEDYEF
Description: Inhibition of human topoisomerase 1 assessed as topoisomerase poison activity by measuring generation of open circular DNA using supercoiled pUC19 DNA at 5 to 50 uM by agarose gel electrophoresis. Summed up: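 Supercoiled pUC19 plasmid was incubated with human topoisomerase I and graded compound concentrations. Reactions were stopped with SDS and proteinase K. DNA forms were resolved on 1% agarose in TBE (2 h, 120 V), post-stained with ethidium bromide and photographed under UV. Poisoning was read as appearance of nicked DNA, with camptothecin as the positive control.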

The nature of series [4]: Binding affinity to pBluescript 265 bp DNA fragment (unknown origin) at 1 to 25 uM incubated for 15 mins by DNase-1 foot printing assay. In outline: (§2)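 265 bp EcoRI/PvuII fragment of pBluescript, 3'-end labelled with α[32P]-dATP, incubated with compound (up to 50 µM) for 15 min at 37 °C, then mildly digested with DNase I. Run on 8% denaturing polyacrylamide/8 M urea gels and imaged by phosphor screen. Base positions assigned against a DMS/piperidine G-track.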

For series [5], the system named is MCF7. Kind of series: Antiproliferative activity against human MCF7 cells assessed as inhibition of cell proliferation after 72 hrs by MTT assay. It counts as functional, cell-based. To be noted: for IC50: Homo sapiens, MCF7, 72 h. Summed up: as §1
A short description of series [6]: (§3) Antiproliferative activity against human SW620 cells assessed as inhibition of cell proliferation after 72 hrs by MTT assay. It counts as functional, cell-based, SW-620. To be noted: Homo sapiens, SW-620, 72 h. Summed up:
as §1

The test system of series [7] is SW-620. The series is described as §3. It counts as functional, cell-based. In outline:
as §1

The test system of series [8] is Calf thymus DNA. Kind of series: Binding affinity to calf thymus DNA assessed as change in melting temperature at drug/ base pair ratio of 0.25 by spectrophotometry. It counts as nucleic-acid assay. Particulars: Bos taurus. Summed up: (§4)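 CT-DNA absorbance followed at 260 nm from 20 to 100 °C, rising 1 °C per min, in BPE buffer, with or without compound at drug/base-pair ratio 0.25 or 0.5. Tm taken as midpoint of the hyperchromic transition from first-derivative plots. ΔTm is Tm with compound minus Tm of DNA alone.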

For series [9], the system named is Nucleic Acid. Description: Induction of DNA intercalation in supercoiled pUC19 DNA in presence of human topoisomerase 1 assessed as effect on topoisomerase 1-mediated DNA relaxation at 5 to 50 uM by agarose gel electrophoresis. It counts as nucleic-acid assay. Particulars: Escherichia coli. Summed up:
(§5)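 Supercoiled pUC19 incubated with human topoisomerase I and graded compound concentrations. Stopped with SDS/proteinase K. DNA forms resolved on 1% agarose in TBE, 2 h at 120 V, stained post-run with ethidium bromide and viewed under UV. Camptothecin was the topo I poison control.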

Series [10] has as its system HepG2. Description: Antiproliferative activity against human HepG2 cells assessed as inhibition of cell proliferation after 72 hrs by MTT assay. It counts as functional, cell-based. To be noted: for IC50: HepG2, 72 h. In outline: as §1
Series [11] has as its system Calf thymus DNA. Description: Binding affinity to calf thymus DNA assessed as change in melting temperature at drug/ base pair ratio of 0.5 by spectrophotometry. It counts as nucleic-acid assay. Particulars: Bos taurus. Summed up:
as §4

The subject of series [12] is BJ. Kind of series: Antiproliferative activity against human BJ cells assessed as inhibition of cell proliferation after 72 hrs by MTT assay. To be noted: 72 h; for IC50: Homo sapiens, BJ; for inhibition (INH): human, bj. It counts as cell-based. In outline: as §1
In series [13] the test system is Nucleic Acid. Kind of series: Induction of DNA intercalation in supercoiled pUC19 DNA in presence of human topoisomerase 1 assessed as effect on topoisomerase 1-mediated DNA relaxation at 50 uM by agarose gel electrophoresis. It counts as nucleic-acid assay. Particulars: Escherichia coli. Summed up:
as §5

The nature of series [14]: Binding affinity to pBluescript 265 bp DNA fragment (unknown origin) assessed binding to AT-rich AATT sequence at 1 to 25 uM incubated for 15 mins by DNase-1 foot printing assay. In outline: as §2
Series [15] is described as follows: Antiproliferative activity against human WI38 cells assessed as inhibition of cell proliferation after 72 hrs by MTT assay. It counts as cell-based, WI-38. Summed up: as §1
Series [16] can be described thus: Binding affinity to pBluescript 265 bp DNA fragment (unknown origin) assessed binding to ACAA sequence at 1 to 25 uM incubated for 15 mins by DNase-1 foot printing assay. Summed up: as §2
The nature of series [17]: Binding affinity to pBluescript 265 bp DNA fragment (unknown origin) assessed binding to TTGT) sequence at 1 to 25 uM incubated for 15 mins by DNase-1 foot printing assay. In outline:
as §2

The nature of series [18]: Binding affinity to pBluescript 265 bp DNA fragment (unknown origin) assessed binding to AT-rich ATTA sequence at 1 to 25 uM incubated for 15 mins by DNase-1 foot printing assay. Summed up: as §2

Active and inactive are the calls of the source. The rule behind the calls is not given here. Bounds are passed on as bounds.

The IC50 is the concentration at which inhibition is half-maximal. Broadly, the ΔTm is the shift of the melting midpoint relative to a reference. For the compound `Cl.c1ccc2c(c1)CN(c1ccc(C3=NCCN3)cc1)/C2=N/c1ccc(C2=NCCN2)cc1`, the result in series [1] and in series [9] was Active. The inhibition result in [2], in [5], in series [7] and in [10] was “Dose-dependent effect” throughout. Moreover, the half-inhibitory concentration (IC50) in [2] was 78 µM; in [5], 20 µM; in [6], > 100 µM; in series [10], 83.2 µM; in [12], 8.77 µM. Further, in [3], the inhibition entry is “inactive”. Further, in series [4], the outcome was inactive. The values for the ΔTm in series [8] and in series [11] were 16 °C and 19.6 °C, respectively. Besides, the “inhibition (INH)” value in series [12] is “Dose-dependent effect”.
For `Cc1ccnc(/N=C2\c3ccccc3CN2c2cc(C)ccn2)c1`, the outcome in series [13] was Active. The inhibition entry in series [2], in series [5], in series [7] and in [10] was “Dose-dependent effect” each time. Moreover, the IC50 in series [2] is 97.1 µM; in series [5], 0.7 µM; in [6], > 100 µM; in series [10], 43.2 µM; in series [12] it was 80.1 µM. Further, the inhibition result in [3] was “inactive”. Further, the ΔTm in series [11] was 0 °C. In addition, the “inhibition (INH)” value in [12] is reported as “Dose-dependent effect”.
Turning to `CC(C)NC(=N)c1ccc(/N=C2\c3ccccc3CN2c2ccc(C(=N)NC(C)C)cc2)cc1.Cl`, the outcome in series [1], in series [14], in [16], in series [17] and in series [18] was Active. In series [13], the outcome was inactive. Moreover, the IC50 was 53.9 µM in series [15] (Homo sapiens, WI-38, 72 h); > 100 µM in [2]; 53.4 µM in [5]; > 100 µM in series [6]; 62.2 µM in series [10]. The “inhibition (INH)” value in series [15] (human, wi-38, 72 h) is listed as “Dose-dependent effect”. Moreover, the inhibition result in series [2], in series [5], in [7] and in series [10] was “Dose-dependent effect” in each case. The inhibition result in series [3] is “inactive”. For the same compound, the results for the ΔTm in series [8] and in series [11] were 6.3 °C and 11.3 °C, respectively.
